ABHD5 PLIN5 PPI: ABHD5-PLIN5 protein interaction inhibition; inhibition, % at 4 µM; actives 0.78% (n = 360,000); Split G. princeps luciferase complementation, luminescence, 4 h; Q00G26+Q8WTS1;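 active = inhibition above the mean inhibition across every tested compound plus 3 SD, cut at about 22% in these data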;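 also: 0% = DMSO only wells and the 100% control is not disclosed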
A3A deaminase: inhibitors of human APOBEC3A DNA deaminase. actives 0.41% (n = 330,000). recombinant A3A, FAM/TAMRA ssDNA deamination fluorescence. P31941. AID 493011. inhibition, % at 20 µM;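 active = at least 40% inhibition at 20 µM here, with at most 30% in a related deaminase screen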;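 also: plate controls were A3A with DMSO for no effect and wells lacking A3A enzyme for full effect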
Target sequence (P31941 whole entry, looked up): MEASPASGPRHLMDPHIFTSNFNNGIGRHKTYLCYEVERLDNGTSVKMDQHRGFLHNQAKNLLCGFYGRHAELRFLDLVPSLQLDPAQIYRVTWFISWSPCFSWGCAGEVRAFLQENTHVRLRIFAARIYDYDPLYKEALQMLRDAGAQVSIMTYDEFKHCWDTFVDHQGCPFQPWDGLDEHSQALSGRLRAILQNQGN
PRMT1 inh: inhibitors of human PRMT1; Q99873; recombinant PRMT1, activity-based probe fluorescence polarization; inhibition, % at 2.79 µM; actives 1.3% (n = 370,000); AID 652257;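 active = inhibition above about 21% made by adding two undisclosed values, limit read from the data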
HCV core dimer: blocks dimerization of HCV core protein; AID 1899; actives 0.33% (n = 300,000); inhibition, % at 5 µM; TR-FRET GST/Flag-core106 dimerization, 1536-well;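 active = inhibition above the mean of all tested compounds plus 3 SD, set per screening campaign, cut at about 45% in these data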
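Assay system: tagged HCV core106 pair (GST and Flag); medium: KF-containing HEPES buffer, pH 7.45, DTT, CHAPS, BSA; also added: Eu donor and XL665 acceptor anti-tag antibodies; dosing: 5 µM single dose; timing: compound-protein-antibody incubation 4 h at 22.5 °C; signal: TR-FRET 671 and 617 nm emission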
A3G deaminase: inhibitors of human APOBEC3G DNA deaminase. actives 0.28% (n = 330,000). recombinant A3G, ssDNA deamination FAM/TAMRA fluorescence. inhibition, % at 20 µM;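 active = inhibition of at least 40% at 20 µM, with no more than 30% in the related APOBEC3A deaminase screen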;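 also: plate controls were DMSO wells with A3G for no effect and wells lacking A3G enzyme for full effect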
Target sequence (Q9HC16 whole entry, looked up): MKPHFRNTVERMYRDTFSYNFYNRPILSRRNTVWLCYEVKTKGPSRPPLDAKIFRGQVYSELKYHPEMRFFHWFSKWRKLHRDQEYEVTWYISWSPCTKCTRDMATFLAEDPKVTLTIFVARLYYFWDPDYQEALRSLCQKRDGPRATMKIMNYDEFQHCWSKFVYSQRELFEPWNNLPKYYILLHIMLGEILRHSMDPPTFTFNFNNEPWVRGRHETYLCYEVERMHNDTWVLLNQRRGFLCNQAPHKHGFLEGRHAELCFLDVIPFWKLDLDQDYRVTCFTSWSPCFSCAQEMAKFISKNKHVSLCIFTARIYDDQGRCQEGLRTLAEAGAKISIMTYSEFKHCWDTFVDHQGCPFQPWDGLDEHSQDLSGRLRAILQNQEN
NS3 helicase inh: blocks Hepatitis C virus NS3 helicase unwinding; NS3 helicase DNA unwinding, Cy5 molecular beacon fluorescence; inhibition, % at 10.9 µM; actives 0.56% (n = 290,000);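 active = inhibition above the mean of all tested compounds plus 3 SD, set per campaign, cut at about 35% in these data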;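 also: 0% = DMSO wells and 100% = thioflavine S control wells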
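test system = hepatitis C virus NS3 helicase domain fragment enzyme | reagent = annealed dual-labelled DNA beacon duplex, ATP-started | times = 1 h at 25 °C | detection = Cy5 fluorescence, 0 and 60 min reads | read-out basis = percent inhibition from t60/t0 fluorescence ratio | control set = DMSO and thioflavine S | replication = one well per compound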
A3A conf: confirmation of human APOBEC3A DNA deaminase inhibitors. shares compounds with A3A deaminase. recombinant A3A, ssDNA deaminase UDG fluorescence assay. inhibition, % at 20 µM. actives 63% (n = 1,400). AID 493151;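 active = inhibition reaching a set limit, 80% of the first screen's cutoff, at 20 µM in any replicate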;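 also: plate controls were DMSO wells with A3A for no effect and wells lacking A3A enzyme for full effect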
UDG A3A counter: inhibits UDG, flagging false APOBEC3A inhibitors | AID 504714 | UDG counterscreen, FAM/TAMRA uracil oligo fluorescence | inhibition, % at 20 µM | 1,000 tested, under 10 active | shares compounds with A3A deaminase; call rule not given here
An asterisk follows results filed as active; / = no result shown. Most compounds without a hit are left out; they make up all but 2.9% or so of the library.

SMILES	ABHD5 PLIN5 PPI	A3A deaminase	PRMT1 inh	HCV core dimer	A3G deaminase	NS3 helicase inh	A3A conf	UDG A3A counter
CCN1C(=NCCc2cccs2)N[C@@H](c2cccs2)C(C(=O)OC)=C1C	1.2	53.3*	/	6.8	6.4	-49.1	65.5*	-2.3
CCOc1ccc2nc(S(=O)(=O)NC(=O)C3(C)CCN3C(=O)c3cccc(F)c3)sc2c1 (stereo not drawn)	-1.7	/	-0.2	/	/	/	/	/
COc1ccccc1NC(C)=[N+](C)CCNS(=O)(=O)c1ccc(Cl)cc1	1.9	56.4*	-0.8	-11.4	15.9	1.8	79.0*	-2.4
CCN=C1NN=C(c2cc(C)n(CCc3ccccc3)c2C)CS1	8.7	/	5.7	/	/	-3.4	/	/
CCCC(=O)N1CCOCC1c1cc(C(=O)Nc2ccccc2)no1 (stereo not drawn)	2.6	/	-2.1	/	/	/	/	/
S=c1nc(Cc2ccccc2)[nH]c2ccccc12	-19.8	-4.9	-3.3	37.8	-6.3	-4.1	/	/
CCSCc1nnc(SCC(=O)Nc2ccc(OC)cc2)n1C	0.0	56.2*	4.5	-3.2	17.7	-5.2	62.7*	5.4
CC(C)(C)Nc1c(C2CCNCC2)nc2c(OCc3ccccc3)cccn12	-0.1	/	-7.8	/	/	/	/	/
CC(C)[C@H]1COCCS(=O)(=O)N1Cc1ccccc1-c1ccccc1	3.4	2.7	2.5	/	9.0	/	/	/
O=C(O)Cn1cc(/C=N/NC(=O)c2cc3cc(Br)ccc3o2)c2ccccc21	0.4	-7.0	-5.7	-2.1	-7.8	9.0	/	/
CN(CCCS(=O)(=O)[O-])c1ccc(/C=C/c2ccc3ccccc3[n+]2C)cc1	-11.4	58.0*	15.1	/	24.3	-3.0	68.0*	-3.0
CC(=O)c1cccc(OC(=O)c2ccc3c(=O)n4c(nc3c2)CCC4)c1	-9.8	65.5*	/	-2.0	20.9	/	47.4*	-2.3
CC[N+]1(CC(O)COC2CC(C)CC(C)(C)C2)CCOCC1 (stereo not drawn)	-5.1	43.2*	-0.5	-4.8	23.7	-2.0	75.0*	-4.0
O=C([C@@H]1C[C@H]1c1ccccc1)N1CCC(Oc2cccnc2)CC1	/	/	-10.9	/	/	/	/	/
COc1ccc(NC(C)=[N+](C)CCNS(=O)(=O)c2ccc(Cl)cc2)cc1Cl	3.8	61.7*	2.1	-3.8	13.6	-14.7	68.6*	1.4
Cc1cccc(Nc2nn3c(=O)c4ccccc4nc3s2)c1	-2.8	46.4*	-0.8	68.8*	8.2	-15.7	22.4*	1.4
COc1ccccc1-n1ccnc(SCC(=O)NCc2ccccc2)c1=O	-17.8	-0.7	20.0	1.8	-2.4	/	/	/
Clc1ccccc1Nc1nc(NCC2CC2)nc2ccsc12	4.4	/	1.6	/	/	/	/	/
COc1ccc(NC(=O)CN(C)CC(=O)N(C)C2(C#N)CCC(C)CC2)cc1 (stereo not drawn)	6.6	43.7*	-3.8	/	8.7	/	33.0*	2.6
COc1ccc(Cl)c2sc(N(CCN(C)C)C(=O)CCS(=O)(=O)c3ccc(C)cc3)nc12	4.3	9.6	-2.2	-4.7	-0.4	/	/	/
COC(=O)COc1ccc(/C=C2/NC(=O)N(CC(=O)OC)C2=O)cc1	0.5	-3.7	1.6	2.5	-8.1	4.0	/	/
COc1ccc(C2C(C(C)=O)=C(C)N=c3s/c(=C\c4ccc5c(c4)OCO5)c(=O)n32)c(OC)c1 (stereo not drawn)	-0.2	50.1*	-0.2	11.6	3.6	-4.8	9.0	/
COc1ccc(CC(=O)NNC(=O)c2ccccn2)cc1	3.8	45.7*	1.7	-4.6	2.4	8.7	-1.1	/
OC(COCc1ccccc1)COCc1ccccc1	10.8	/	1.8	/	/	/	/	/
O=C(C1=C[C@H](c2coc3ccccc3c2=O)C[C@H](OCCCCO)O1)N1CCN(Cc2ccccc2)CC1	13.4	75.6*	-1.0	-4.0	-10.1	-11.9	4.9	5.5
SMILES	ABHD5 PLIN5 PPI	A3A deaminase	PRMT1 inh	HCV core dimer	A3G deaminase	NS3 helicase inh	A3A conf	UDG A3A counter
Cc1ccc(C)c(CNc2ccc(S(=O)(=O)N3CCCCC3)cc2)c1	-8.8	-1.0	2.0	/	-3.0	/	/	/
COC(=O)/C=c1/s/c(=C(\C#N)C(=O)NCc2ccco2)n(-c2ccccc2)c1=O	17.8	2.8	4.7	28.6	0.8	29.9	/	/
CC1(CC(=O)N/N=C/c2cc([N+](=O)[O-])c(O)cc2O)OCCO1	9.6	48.0*	0.5	-3.1	21.3	-1.4	49.0*	4.5
Cc1ccc(-n2nnnc2CNC(=O)c2ccc3c(c2)OCO3)cc1C	3.4	-5.3	-0.9	4.9	-5.4	-5.9	/	/
CC1(C)Cc2cccc(OC(=O)NCCc3ccc(F)cc3)c2O1	3.1	/	-0.9	/	/	/	/	/
COc1ccc(N2C(=O)c3n[nH]c(C)c3C2c2ccccc2)cc1 (stereo not drawn)	/	/	-1.2	/	/	/	/	/
CC(C)(C)NC(=O)C(c1cccc2ccccc12)n1c(=O)c(-c2cc3ccccc3[nH]2)nc2ccccc21 (stereo not drawn)	-7.1	/	8.0	/	/	/	/	/
COc1cc2ccc3c(CCN(C)C)cc(OC)c(OC)c3c2cc1OC	4.2	54.8*	0.5	1.9	18.6	-5.0	22.8	/
NC(=O)c1c(NC(=O)CSc2nnc(-c3ccco3)n2-c2ccccc2)sc2c1CCC2	4.0	41.4*	17.6	72.3*	28.7	10.7	45.7*	-3.6
CC(C)C(=O)NC(c1cccc([N+](=O)[O-])c1)c1ccc2cccnc2c1O (stereo not drawn)	12.6	-5.9	-6.5	-16.3	10.9	21.9	/	/
COc1ccc(OCCN2CCC(C(=O)NC(c3ccc(Cl)cc3)c3ncccc3C)CC2)cc1 (stereo not drawn)	7.5	/	/	/	/	/	/	/
O=C(CSc1nc2ccccc2c(=O)n1-c1ccccc1)NCC1CCCO1 (stereo not drawn)	2.6	49.5*	-5.9	-2.8	18.3	14.7	70.9*	-1.9
COC(=O)C1=C(C)N(C)C(=NCc2ccccc2)NC1c1ccccc1C(F)(F)F (stereo not drawn)	/	/	2.8	/	/	/	/	/
N#CN1C2CCC1CC(O)(c1ccccc1)C2 (stereo not drawn)	-1.3	/	/	/	/	/	/	/
CC(C)c1ccc(-c2nc(N3CCCCC3)[nH]c(=O)c2C#N)cc1	1.6	-3.5	1.1	11.4	-3.1	2.5	/	/
CC1(C)Oc2ccc3ccc(=O)oc3c2-c2cn[nH]c21	2.4	59.2*	2.9	-2.5	24.0	-4.2	65.3*	5.0
CCC1(CC)C(=O)N(c2ccccc2)C(=N)N(c2ccccc2)C1=O	1.4	/	1.3	/	/	/	/	/
Cc1cccc(-c2n[nH]c(=S)n2/N=C/c2ccc(C)s2)c1	-17.5	1.8	19.6	4.5	-2.0	-8.2	/	/
